What all share (experiment): HIF-1a and HIF-2a reporter inhibitors, SAR follow-up, cell-based, luminescence, MIAPaCa-2, 786-0, panel (AID 652011)
Assay [1] addresses Endothelial PAS domain-containing protein 1 (Homo sapiens) (UniProt Q99814). As to conditions: MIAPaCa-2/PANC HIF reporter, luciferase luminescence, desferoxamine, overnight; HIF2a PANC cells; mean of runs. An outline of the steps: (§1)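 Probe or stimulus: desferoxamine stimulus / Schedule: overnight compound incubation at 37 °C, 10 min reagent / Dosing: compounds from 10 mM and 0.3125 mM stocks, 1% DMSO final / Signal: luciferase luminescence with One-Glo reagent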

For a further assay, the system named is HIF1a. As to conditions: MIAPaCa-2/PANC HIF reporter, luciferase luminescence, desferoxamine, overnight. An outline of the steps:
as §1

The test system of a further assay is HIF2a PANC. As to conditions: MIAPaCa-2/PANC HIF reporter, luciferase luminescence, desferoxamine, overnight. An outline of the steps: as §1
Where [2] appears, read: run 1, individual run IC50, panel line.
Where [3] appears, read: run 2, individual run IC50, panel line.

The structures appear in SMILES notation. pIC50: −log10 of the molar value. Several values for one entry are separate records, joined by “and”; a condition that tells them apart may be missing. Equal values may be shown once. Activity calls are given as the source filed them.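 Rule for the calls: active = IC50 of 10 µM or lower on HIF-2a in both cell lines, but not on HIF-1a; inactive = the rest, including compounds also potent on HIF-1a.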 Some results are limits rather than exact numbers.

Sequence of Endothelial PAS domain-containing protein 1 (Homo sapiens) (Q99814 whole entry, looked up, the tested form may be a part): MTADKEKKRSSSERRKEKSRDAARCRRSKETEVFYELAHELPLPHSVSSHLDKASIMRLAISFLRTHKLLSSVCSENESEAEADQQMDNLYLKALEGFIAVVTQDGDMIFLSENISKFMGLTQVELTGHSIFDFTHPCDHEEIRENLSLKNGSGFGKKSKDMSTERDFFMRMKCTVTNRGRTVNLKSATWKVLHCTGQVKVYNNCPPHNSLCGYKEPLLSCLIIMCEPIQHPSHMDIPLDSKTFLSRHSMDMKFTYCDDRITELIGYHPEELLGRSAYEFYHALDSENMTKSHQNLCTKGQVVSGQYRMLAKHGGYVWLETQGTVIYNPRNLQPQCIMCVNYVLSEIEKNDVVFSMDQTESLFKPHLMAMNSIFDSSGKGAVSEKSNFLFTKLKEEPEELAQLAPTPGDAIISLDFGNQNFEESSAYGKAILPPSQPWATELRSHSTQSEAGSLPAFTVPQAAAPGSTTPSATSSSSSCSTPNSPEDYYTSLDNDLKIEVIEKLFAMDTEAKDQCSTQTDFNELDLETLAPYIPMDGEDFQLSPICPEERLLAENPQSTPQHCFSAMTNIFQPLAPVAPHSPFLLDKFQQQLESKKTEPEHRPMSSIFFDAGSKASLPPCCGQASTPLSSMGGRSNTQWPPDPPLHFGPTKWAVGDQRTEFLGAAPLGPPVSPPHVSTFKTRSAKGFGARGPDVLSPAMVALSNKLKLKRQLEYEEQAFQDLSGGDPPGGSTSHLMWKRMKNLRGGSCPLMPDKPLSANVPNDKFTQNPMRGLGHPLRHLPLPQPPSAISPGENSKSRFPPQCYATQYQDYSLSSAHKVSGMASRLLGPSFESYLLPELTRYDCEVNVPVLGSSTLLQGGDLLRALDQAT

One may read the IC50 as the concentration that gives 50% inhibition. Broadly, the pIC50 is the negative decadic logarithm of the IC50, by convention in mol/L. As to `CCc1ccc(-c2noc(CCC(=O)NC3CC3)n2)cc1`, the IC50 in assay [1] was > 99 µM (inactive). Further, the pIC50 with HIF1a (setting [2]), with HIF1a (setting [3]), in the assay on HIF2a PANC (setting [2]) and in the assay on HIF2a PANC (setting [3]) was less than 4.00 throughout.
As to `CC(C)(C)c1ccc(-c2noc(CCC(=O)NC3CC3)n2)cc1`, the pIC50 was greater than 6.72 in assay [1]; less than 4.00 in the assay with HIF1a (setting [2]); less than 4.00 with HIF1a (setting [3]); greater than 5.00 with HIF2a PANC (setting [2]); greater than 6.72 with HIF2a PANC (setting [3]).
Consider `CCCCc1ccc(-c2noc(CCC(=O)NC)n2)cc1`, for which the IC50 in assay [1] is > 99 µM (inactive). In addition, the pIC50 in the assay with HIF1a (setting [2]), with HIF1a (setting [3]), in the assay with HIF2a PANC (setting [2]) and with HIF2a PANC (setting [3]) was less than 4.00 each time.
Turning to `C=CCNC(=O)CCc1nc(-c2ccc(C(C)(C)C)cc2)no1`, the pIC50 was greater than 6.72 in assay [1]; less than 4.00 with HIF1a (setting [2]); less than 4.00 with HIF1a (setting [3]); greater than 5.00 with HIF2a PANC (setting [2]); greater than 6.72 in the assay with HIF2a PANC (setting [3]).
`CCNC(=O)CCc1nc(-c2ccc(C(C)(C)C)cc2)no1`: the pIC50 with HIF1a (setting [2]) was less than 4.00; in the assay with HIF1a (setting [3]) it was less than 4.00; in the assay on HIF2a PANC (setting [2]) it was < 4.00 and > 5.00; with HIF2a PANC (setting [3]) it was greater than 6.72.
Regarding `CC(C)(C)c1ccc(-c2noc(CCC(=O)Nc3ccccc3)n2)cc1`, the pIC50 was greater than 6.72 in assay [1]; less than 4.00 with HIF1a (setting [2]); less than 4.00 with HIF1a (setting [3]); greater than 6.72 with HIF2a PANC (setting [2]); greater than 6.72 in the assay on HIF2a PANC (setting [3]).
For the compound `CNC(=O)CCc1nc(-c2ccc(C(C)(C)C)cc2)no1`, the IC50 result in assay [1] was “inactive”. In addition, the negative logarithm of the IC50 (pIC50) was less than 4.00 with HIF1a (setting [2]), less than 4.00 in the assay with HIF1a (setting [3]), greater than 6.72 in the assay on HIF2a PANC (setting [2]) and less than 4.00 with HIF2a PANC (setting [3]).
`CC(C)(C)c1ccc(-c2noc(CCC(N)=O)n2)cc1`: the pIC50 in assay [1] was greater than 6.72; in the assay with HIF1a (setting [2]) it was less than 4.00; with HIF1a (setting [3]), less than 4.00; in the assay with HIF2a PANC (setting [2]), greater than 6.72; with HIF2a PANC (setting [3]), greater than 6.72.
Consider `CCNC(=O)CCc1nc(-c2c(Cl)cccc2Cl)no1`, for which the IC50 in assay [1] was > 99 µM (inactive). For the same compound, the pIC50 with HIF1a (setting [2]), in the assay with HIF1a (setting [3]), with HIF2a PANC (setting [2]) and in the assay on HIF2a PANC (setting [3]) was less than 4.00 each time.
Consider `CNC(=O)CCc1nc(-c2ccc(F)cc2)no1`, for which, in assay [1], the IC50 was > 99 µM (inactive). Moreover, the pIC50 in the assay on HIF1a (setting [2]), in the assay on HIF1a (setting [3]), in the assay on HIF2a PANC (setting [2]) and in the assay on HIF2a PANC (setting [3]) was less than 4.00 in each case.
`CNC(=O)CCc1nc(-c2ccc(Cl)cc2)no1`: the IC50 in assay [1] was > 99 µM (inactive). The pIC50 with HIF1a (setting [2]), with HIF1a (setting [3]), in the assay on HIF2a PANC (setting [2]) and in the assay with HIF2a PANC (setting [3]) was less than 4.00 throughout.
`CCNC(=O)CCc1nc(-c2ccc(C(C)C)cc2)no1`: the IC50 in assay [1] was > 99 µM (inactive). Also, the pIC50 with HIF1a (setting [2]), with HIF1a (setting [3]), with HIF2a PANC (setting [2]) and in the assay with HIF2a PANC (setting [3]) was less than 4.00 in each case.
Consider `CCc1ccc(-c2noc(CCC(=O)NC)n2)cc1`, for which the IC50 in assay [1] was > 99 µM (inactive). Moreover, the negative-log IC50 (pIC50) in the assay on HIF1a (setting [2]), in the assay with HIF1a (setting [3]), with HIF2a PANC (setting [2]) and in the assay on HIF2a PANC (setting [3]) was less than 4.00 in each case.
Consider `CC(C)(C)NC(=O)CCc1nc(-c2ccc(C(C)(C)C)cc2)no1`, for which the negative logarithm of the IC50 (pIC50) is 6.24 in assay [1]; less than 4.00 in the assay on HIF1a (setting [2]); less than 4.00 in the assay on HIF1a (setting [3]); greater than 6.72 in the assay on HIF2a PANC (setting [2]); 6.24 with HIF2a PANC (setting [3]).
Regarding `CC(C)CNC(=O)CCc1nc(-c2ccc(C(C)(C)C)cc2)no1`, the negative logarithm of the IC50 (pIC50) is greater than 6.72 in assay [1]; less than 4.00 with HIF1a (setting [2]); less than 4.00 in the assay with HIF1a (setting [3]); greater than 6.72 with HIF2a PANC (setting [2]); greater than 6.72 in the assay on HIF2a PANC (setting [3]).
`CC(C)c1ccc(-c2noc(CCC(=O)NC(C)(C)C)n2)cc1`: the IC50 in assay [1] was > 99 µM (inactive). The pIC50 in the assay with HIF1a (setting [2]), with HIF1a (setting [3]), with HIF2a PANC (setting [2]) and in the assay on HIF2a PANC (setting [3]) was less than 4.00 throughout.
In the case of `O=C(CCc1nc(-c2ccccc2)no1)NC1CC1`, in assay [1], the IC50 was > 99 µM (inactive). Moreover, the pIC50 with HIF1a (setting [2]), in the assay on HIF1a (setting [3]), in the assay on HIF2a PANC (setting [2]) and in the assay with HIF2a PANC (setting [3]) was less than 4.00 each time.
In the case of `CCCNC(=O)CCc1nc(-c2ccc(C(C)(C)C)cc2)no1`, in assay [1], the IC50 entry is “inactive”. For the same compound, the negative logarithm of the IC50 (pIC50) in the assay on HIF1a (setting [2]) is less than 4.00; in the assay with HIF1a (setting [3]) it was less than 4.00; with HIF2a PANC (setting [2]), less than 4.00; with HIF2a PANC (setting [3]), greater than 6.72.
With `O=C(O)CCc1nc(-c2ccccc2)no1`, the IC50 in assay [1] is > 99 µM (inactive). For the same compound, the pIC50 in the assay with HIF1a (setting [2]), with HIF1a (setting [3]), with HIF2a PANC (setting [2]) and with HIF2a PANC (setting [3]) was less than 4.00 each time.

Source of the values: PubChem BioAssay AID652011 (Sanford-Burnham Center for Chemical Genomics, 2013).
